Results from ChEMBL document CHEMBL3414544, “PAINS in the assay: chemical mechanisms of assay interference and promiscuous enzymatic inhibition observed during a sulfhydryl-scavenging HTS” (J Med Chem, 2015).
Calls of active or inactive are those of the source.

What was measured:
[1] = Fluorescence quenching in HTS buffer with […] CoA assessed as fluorescence signal reduction at 10 uM after 10 mins; assay type: physicochemical
[2] = Fluorescence quenching in HTS buffer assessed as fluorescence signal reduction at 10 uM after 10 mins; assay type: physicochemical
[3] = molecular target: Histone acetyltransferase GCN5 (Saccharomyces cerevisiae S288c) (UniProt Q03330); experiment: Inhibition of yeast histone acetyltransferase Gcn5-Ada2-Ada3 complex using tetramer and [3H]-acetyl-CoA assessed as acetate incorporation […] by liquid scintillation counting in presence of 1 mM DTT
Histone acetyltransferase GCN5 (Saccharomyces cerevisiae S288c), sequence (Q03330 whole entry): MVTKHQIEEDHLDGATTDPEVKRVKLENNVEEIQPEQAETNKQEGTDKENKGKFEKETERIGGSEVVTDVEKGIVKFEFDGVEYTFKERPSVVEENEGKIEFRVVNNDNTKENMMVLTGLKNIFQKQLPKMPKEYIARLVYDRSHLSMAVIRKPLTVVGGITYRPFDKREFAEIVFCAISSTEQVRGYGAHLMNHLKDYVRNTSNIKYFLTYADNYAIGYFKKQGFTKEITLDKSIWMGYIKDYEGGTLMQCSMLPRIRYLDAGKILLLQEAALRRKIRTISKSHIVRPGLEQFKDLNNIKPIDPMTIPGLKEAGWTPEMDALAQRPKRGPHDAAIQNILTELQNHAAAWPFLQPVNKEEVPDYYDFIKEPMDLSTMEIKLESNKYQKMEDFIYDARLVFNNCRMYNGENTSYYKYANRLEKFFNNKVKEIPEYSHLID

[4] = molecular target: T1, Histone acetyltransferase RTT109 (Saccharomyces cerevisiae (strain ATCC 204508 / S288c) (Baker's yeast)) (UniProt Q07794); experiment: Inhibition of Vps75-stimulated recombinant Saccharomyces cerevisiae histone acetyltransferase Rtt109 assessed as H3K27 acetylated product at […] after 45 mins by Slot bolt inhibiton assay
T1 sequence (whole entry): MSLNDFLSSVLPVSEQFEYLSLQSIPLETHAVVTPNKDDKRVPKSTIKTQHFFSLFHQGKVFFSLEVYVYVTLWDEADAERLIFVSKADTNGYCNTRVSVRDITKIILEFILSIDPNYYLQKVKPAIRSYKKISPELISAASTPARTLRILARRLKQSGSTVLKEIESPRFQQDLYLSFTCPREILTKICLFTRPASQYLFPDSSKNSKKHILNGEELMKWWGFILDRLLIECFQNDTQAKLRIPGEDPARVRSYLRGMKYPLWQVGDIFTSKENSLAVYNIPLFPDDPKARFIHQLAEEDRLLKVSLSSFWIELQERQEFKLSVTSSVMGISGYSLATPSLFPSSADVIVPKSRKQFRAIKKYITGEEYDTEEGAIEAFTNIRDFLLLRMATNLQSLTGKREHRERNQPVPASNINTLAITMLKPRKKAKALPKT

[5] = molecular target: T2, Histone acetyltransferase p300 (Homo sapiens, UniProt Q09472); experiment: Inhibition of recombinant histone acetyltransferase p300 (unknown origin) using dH3-H4 tetramer and [3H]-acetyl-CoA assessed as acetate incorporation […] by liquid scintillation counting
T2 sequence (Q09472 whole entry): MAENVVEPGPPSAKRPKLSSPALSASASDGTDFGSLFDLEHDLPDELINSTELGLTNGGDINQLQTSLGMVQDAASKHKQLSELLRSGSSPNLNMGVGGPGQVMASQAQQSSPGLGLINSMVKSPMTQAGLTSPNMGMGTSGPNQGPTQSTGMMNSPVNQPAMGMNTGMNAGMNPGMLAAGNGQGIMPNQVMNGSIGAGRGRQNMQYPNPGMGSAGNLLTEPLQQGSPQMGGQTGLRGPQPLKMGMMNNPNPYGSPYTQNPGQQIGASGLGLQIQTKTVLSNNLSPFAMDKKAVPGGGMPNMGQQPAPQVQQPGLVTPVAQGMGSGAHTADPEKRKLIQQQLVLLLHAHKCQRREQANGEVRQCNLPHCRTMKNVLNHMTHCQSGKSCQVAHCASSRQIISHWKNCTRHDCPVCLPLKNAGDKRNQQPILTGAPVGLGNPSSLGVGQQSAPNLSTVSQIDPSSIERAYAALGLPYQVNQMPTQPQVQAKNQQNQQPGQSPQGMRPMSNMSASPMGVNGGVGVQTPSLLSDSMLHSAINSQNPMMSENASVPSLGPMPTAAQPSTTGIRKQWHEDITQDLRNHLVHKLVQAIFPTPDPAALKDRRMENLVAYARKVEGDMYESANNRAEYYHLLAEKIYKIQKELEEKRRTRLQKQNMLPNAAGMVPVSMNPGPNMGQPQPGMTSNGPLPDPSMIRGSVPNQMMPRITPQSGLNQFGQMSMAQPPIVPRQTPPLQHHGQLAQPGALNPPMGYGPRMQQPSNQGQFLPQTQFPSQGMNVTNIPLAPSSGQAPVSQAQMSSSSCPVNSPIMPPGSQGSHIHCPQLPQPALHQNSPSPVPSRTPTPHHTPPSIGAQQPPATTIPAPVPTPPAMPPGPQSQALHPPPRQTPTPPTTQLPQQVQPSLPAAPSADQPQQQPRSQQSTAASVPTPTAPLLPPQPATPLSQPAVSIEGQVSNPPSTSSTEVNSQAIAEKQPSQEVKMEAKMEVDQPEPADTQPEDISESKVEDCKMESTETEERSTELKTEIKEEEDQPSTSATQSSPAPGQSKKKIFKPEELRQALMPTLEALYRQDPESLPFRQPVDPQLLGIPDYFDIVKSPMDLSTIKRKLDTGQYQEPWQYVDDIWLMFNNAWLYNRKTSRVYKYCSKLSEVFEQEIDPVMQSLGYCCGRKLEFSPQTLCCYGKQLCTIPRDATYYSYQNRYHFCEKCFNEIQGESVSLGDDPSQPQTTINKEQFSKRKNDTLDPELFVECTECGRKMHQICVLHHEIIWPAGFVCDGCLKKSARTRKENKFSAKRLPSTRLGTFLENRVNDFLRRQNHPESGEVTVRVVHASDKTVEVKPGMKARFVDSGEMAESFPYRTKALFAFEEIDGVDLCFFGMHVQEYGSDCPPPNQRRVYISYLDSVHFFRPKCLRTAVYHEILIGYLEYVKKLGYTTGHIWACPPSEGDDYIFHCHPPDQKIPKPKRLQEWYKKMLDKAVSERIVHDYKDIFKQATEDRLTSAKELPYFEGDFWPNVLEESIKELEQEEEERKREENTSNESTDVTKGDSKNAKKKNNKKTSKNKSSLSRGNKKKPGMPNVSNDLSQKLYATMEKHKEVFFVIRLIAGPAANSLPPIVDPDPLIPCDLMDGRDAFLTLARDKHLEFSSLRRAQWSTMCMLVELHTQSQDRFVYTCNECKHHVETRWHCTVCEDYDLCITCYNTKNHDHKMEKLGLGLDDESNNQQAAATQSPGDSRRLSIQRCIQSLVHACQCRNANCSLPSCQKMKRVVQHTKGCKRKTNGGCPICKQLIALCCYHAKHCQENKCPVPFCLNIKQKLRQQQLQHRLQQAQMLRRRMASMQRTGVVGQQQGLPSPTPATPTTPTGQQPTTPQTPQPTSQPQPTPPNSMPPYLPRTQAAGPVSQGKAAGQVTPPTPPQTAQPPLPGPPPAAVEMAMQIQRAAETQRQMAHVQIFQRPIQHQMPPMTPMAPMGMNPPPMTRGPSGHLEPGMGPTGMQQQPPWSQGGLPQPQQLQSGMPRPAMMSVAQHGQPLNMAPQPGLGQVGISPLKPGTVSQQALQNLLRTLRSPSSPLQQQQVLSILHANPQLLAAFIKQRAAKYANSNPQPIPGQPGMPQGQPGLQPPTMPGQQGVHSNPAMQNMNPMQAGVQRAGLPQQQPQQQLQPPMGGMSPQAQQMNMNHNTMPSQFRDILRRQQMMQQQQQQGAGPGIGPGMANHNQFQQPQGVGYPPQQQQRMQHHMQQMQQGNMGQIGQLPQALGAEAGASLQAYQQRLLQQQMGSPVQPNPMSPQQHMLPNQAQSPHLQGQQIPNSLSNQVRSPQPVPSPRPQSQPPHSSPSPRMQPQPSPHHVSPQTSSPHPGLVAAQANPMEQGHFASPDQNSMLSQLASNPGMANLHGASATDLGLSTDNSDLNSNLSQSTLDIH

[6] = Fluorescence quenching in HTS buffer with 20 uM 7-diethylamino-3-(4'-maleimidyl-phenyl)-4-methylcoumarin assessed as fluorescence signal reduction at 10 uM after 10 mins; assay type: physicochemical
[7] = molecular target: T1, Histone acetyltransferase RTT109 (Saccharomyces cerevisiae (strain ATCC 204508 / S288c) (Baker's yeast)); experiment: Inhibition of Vps75-stimulated recombinant Saccharomyces cerevisiae histone acetyltransferase Rtt109 using [3H]-acetyl-CoA assessed as acetate incorporation […] by liquid scintillation counting in presence of 1 mM DTT
[8] = molecular target: T2, Histone acetyltransferase p300; experiment: Inhibition of recombinant histone acetyltransferase p300 (unknown origin) using dH3-H4 tetramer and [3H]-acetyl-CoA assessed as acetate incorporation after 5 mins by liquid scintillation counting in presence of 1 mM DTT
[9] = molecular target: T1, Histone acetyltransferase RTT109 (Saccharomyces cerevisiae (strain ATCC 204508 / S288c) (Baker's yeast)); experiment: Inhibition of Vps75-stimulated recombinant Saccharomyces cerevisiae histone acetyltransferase Rtt109 assessed as H3K56 acetylated product at […] after 45 mins by Slot bolt inhibiton assay
[10] = Fluorescence quenching assessed as fluorescence signal reduction at 10 uM after 10 mins; assay type: physicochemical
Procedure, shortened: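 CPM (20 μM final) and CoA (5 μM final) reacted to completion in assay buffer (stable plateau, usually ~5 min); adduct solution added to wells preplated with compound; shaken 5 min, equilibrated 5 min at room temperature; fluorescence intensity read as percent signal reduction versus DMSO controls. Flagged as quencher at >20% signal reduction at 10 μM final compound.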

[11] = molecular target: Histone acetyltransferase GCN5 (Saccharomyces cerevisiae S288c, UniProt Q03330); experiment: Inhibition of yeast histone acetyltransferase Gcn5-Ada2-Ada3 complex using tetramer and [3H]-acetyl-CoA assessed as acetate incorporation after 30 mins by liquid scintillation counting
Histone acetyltransferase GCN5, sequence (Q03330 whole entry): as the sequence (Q03330 whole entry) above

[12] = molecular target: T3, Histone acetyltransferase RTT109 (Saccharomyces cerevisiae (strain ATCC 204508 / S288c) (Baker's yeast), UniProt Q07794); experiment: Inhibition of Vps75-stimulated recombinant Saccharomyces cerevisiae histone acetyltransferase Rtt109 using [3H]-acetyl-CoA assessed as acetate incorporation after 30 mins by liquid scintillation counting
T3 sequence (Q07794 whole entry): T1 sequence (whole entry)

[13] = molecular target: T3, Histone acetyltransferase RTT109; experiment: Inhibition of Vps75-stimulated recombinant Saccharomyces cerevisiae histone acetyltransferase Rtt109 using Asf1-dH3-H4 as substrate assessed as coenzyme A production after 45 mins by CPM based HTS assay
Procedure, shortened: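 Recombinant Rtt109–Vps75 at 50 nM, with Asf1–dH3–H4 as substrate and acetyl-CoA as acetyl donor. Buffer contained freshly prepared 0.01% Triton X-100. The CoA product was detected by fluorescence of its CPM adduct. Plates had Z′ ≥0.5. IC50 came from a four-parameter variable-slope fit.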

## O=S1(=O)C=C(Sc2nnc(-c3ccccc3)o2)c2ccccc21
[1]
  Activity: Not Active
[2]
  Activity: Not Active
[3]
  Activity: Active
[4]
  Activity: Active
[5]; read-out: IC50
  IC50: 11000 nM
[6]
  Activity: Not Active
[7]
  Activity: Active
[8]
  Activity: Active
[9]
  Activity: Active
[10]
  Activity: Not Active
[11]; read-out: IC50
  IC50: 11000 nM

## COc1ccc(-c2nnc(SC3CC(=O)N(c4ccc(Cl)cc4)C3=O)[nH]2)cc1 (stereo unspecified)
[1]
  Activity: Not Active
[2]
  Activity: Not Active
[3]
  Activity: Active
[4]
  Activity: Active
[5]; read-out: IC50
  IC50: 2800 nM
[6]
  Activity: Not Active
[7]
  Activity: Active
[8]
  Activity: Active
[9]
  Activity: Active
[10]
  Activity: Not Active
[11]; read-out: IC50
  IC50: 6700 nM

## OC(Cn1cncn1)(Cn1cncn1)c1ccc(F)cc1F [FLUCONAZOLE]
[3]
  Activity: inactive
[12]
  IC50: Not Active
[5]
  IC50: Not Active
[13]
  IC50: Not Active
[7]
  Activity: inactive
[8]
  Activity: inactive
[11]
  IC50: Not Active

## O=S1(=O)C=C(Sc2nnc(-c3ccncc3)o2)c2ccccc21
[1]
  Activity: Not Active
[2]
  Activity: Not Active
[3]
  Activity: Active
[4]
  Activity: Active
[5]; read-out: IC50
  IC50: 6200 nM
[6]
  Activity: Not Active
[7]
  Activity: Active
[8]
  Activity: Active
[9]
  Activity: Active
[10]
  Activity: Not Active
[11]; read-out: IC50
  IC50: 3700 nM

## CNc1nc(-c2ccccc2)[n+](-c2ccc(C)cc2)s1.[Br-]
[1]
  Activity: Not Active
[2]
  Activity: Not Active
[3]
  Activity: Active
[4]
  Activity: Active
[5]; read-out: IC50
  IC50: 2000 nM
[6]
  Activity: Not Active
[7]
  Activity: Active
[8]
  Activity: Active
[9]
  Activity: Active
[10]
  Activity: Not Active
[11]; read-out: IC50
  IC50: 8100 nM

## C=C(C)[C@@H](CC=C(C)C)C[C@@]12C[C@@H](CC=C(C)C)C(C)(C)[C@@](CC=C(C)C)(C(=O)C(C(=O)c3ccc(O)c(O)c3)=C1O)C2=O [GARCINOL]
[3]
  Activity: inactive
[5]; read-out: IC50
  IC50: 1700 nM
[7]
  Activity: inactive
[8]
  Activity: inactive
[11]; read-out: IC50
  IC50: 2600 nM

## CCN(CC)c1ccc2c(C)c(-c3ccc(N4C(=O)C=CC4=O)cc3)c(=O)oc2c1
[3]
  Activity: Active
[12]; read-out: IC50
  IC50: 260 nM
[5]; read-out: IC50
  IC50: 260 nM
[7]
  Activity: Active
[8]
  Activity: Active
[11]; read-out: IC50
  IC50: 1100 nM

## O=S(=O)(Nc1cc(Sc2nc[nH]n2)c(O)c2ccccc12)c1ccc(Br)cc1
[1]
  Activity: Not Active
[2]
  Activity: Not Active
[3]
  Activity: Active
[4]
  Activity: Active
[5]; read-out: IC50
  IC50: 1100 nM
[6]
  Activity: Not Active
[7]
  Activity: Active
[8]
  Activity: Active
[9]
  Activity: Active
[10]
  Activity: Not Active
[11]; read-out: IC50
  IC50: 5200 nM

## O=C(O)CSc1cc(NS(=O)(=O)c2ccc(Br)cc2)c2ccccc2c1O
[1]
  Activity: Not Active
[2]
  Activity: Not Active
[3]
  Activity: Active
[12]; read-out: IC50
  IC50: 130 nM
[5]; read-out: IC50
  IC50: 330 nM
[6]
  Activity: Active
[13]
  IC50: Not Active
[8]
  Activity: Active
[10]
  Activity: Not Active
[11]; read-out: IC50
  IC50: 1200 nM

## CC(C)(C)c1ccc(S(=O)(=O)Nc2ccc(O)c(Cl)c2)cc1
[1]
  Activity: Not Active
[2]
  Activity: Not Active
[4]
  Activity: inactive
[6]
  Activity: Not Active
[13]; read-out: IC50
  IC50: 75000 nM
[9]
  Activity: inactive
[10]
  Activity: Not Active

## O=[N+]([O-])c1ccc2nonc2c1Sc1nc2ccccc2[nH]1
[1]
  Activity: Not Active
[2]
  Activity: Not Active
[4]
  Activity: Active
[6]
  Activity: Not Active
[13]; read-out: IC50
  IC50: 3400 nM
[9]
  Activity: Active
[10]
  Activity: Not Active

## CC(C)c1ccc(S(=O)(=O)Nc2ccc(O)c(Sc3nc[nH]n3)c2)cc1
[1]
  Activity: Not Active
[2]
  Activity: Not Active
[4]
  Activity: inactive
[6]
  Activity: Not Active
[13]; read-out: IC50
  IC50: 200000 nM
[9]
  Activity: inactive
[10]
  Activity: Not Active

## Cc1ccc(-c2nc(N)s[n+]2-c2ccccc2)cc1.[Br-]
[1]
  Activity: Not Active
[2]
  Activity: Not Active
[3]
  Activity: Active
[4]
  Activity: Active
[5]; read-out: IC50
  IC50: 1800 nM
[6]
  Activity: Not Active
[7]
  Activity: Active
[8]
  Activity: Active
[9]
  Activity: Active
[10]
  Activity: Not Active
[11]; read-out: IC50
  IC50: 5300 nM

## O=C1CC(Sc2nncn2-c2ccccc2)C(=O)N1c1cc(Cl)cc(Cl)c1 (stereo unspecified)
[1]
  Activity: Not Active
[2]
  Activity: Not Active
[4]
  Activity: Active
[6]
  Activity: Not Active
[13]; read-out: IC50
  IC50: 16000 nM
[9]
  Activity: Active
[10]
  Activity: Not Active

## Cn1c(CN2CCOCC2)nnc1Sc1ccc([N+](=O)[O-])c2nonc12
[1]
  Activity: Not Active
[2]
  Activity: Not Active
[4]
  Activity: Active
[6]
  Activity: Not Active
[13]; read-out: IC50
  IC50: 1800 nM
[9]
  Activity: Active
[10]
  Activity: Not Active

## O=S1(=O)C=C(Sc2nnnn2-c2ccccc2)c2ccccc21
[1]
  Activity: Not Active
[2]
  Activity: Not Active
[3]
  Activity: Active
[4]
  Activity: Active
[6]
  Activity: Not Active
[7]
  Activity: Active
[8]
  Activity: Active
[9]
  Activity: Active
[10]
  Activity: Not Active
[11]; read-out: IC50
  IC50: 20000 nM

## Cc1ccc(S(=O)(=O)Nc2cc(Sc3nnnn3-c3ccccc3)c(O)c3ccccc23)cc1
[1]
  Activity: Not Active
[2]
  Activity: Not Active
[4]
  Activity: Active
[6]
  Activity: Not Active
[13]; read-out: IC50
  IC50: 8600 nM
[9]
  Activity: Active
[10]
  Activity: Not Active

## COc1ccc(Nc2nc(-c3ccc(OC)cc3)[n+](CS(=O)(=O)c3ccc(C)cc3)s2)cc1.O=S(=O)([O-])O
[1]
  Activity: Not Active
[2]
  Activity: Not Active
[4]
  Activity: Active
[6]
  Activity: Not Active
[13]; read-out: IC50
  IC50: 2700 nM
[9]
  Activity: Active
[10]
  Activity: Not Active

## O=C1C=CC(=O)N1c1ccc(Oc2ccccc2)cc1
[1]
  Activity: Not Active
[2]
  Activity: Not Active
[4]
  Activity: Active
[6]
  Activity: Not Active
[13]; read-out: IC50
  IC50: 3000 nM
[9]
  Activity: Active
[10]
  Activity: Not Active

## O=C1C=CC(=O)N1c1ccccc1
[1]
  Activity: Not Active
[2]
  Activity: Not Active
[4]
  Activity: Active
[6]
  Activity: Not Active
[13]; read-out: IC50
  IC50: 7600 nM
[9]
  Activity: Active
[10]
  Activity: Not Active

## O=[N+]([O-])c1cccc(S(=O)(=O)Nc2cc(SCc3ccccc3)c(O)c3ccccc23)c1
[1]
  Activity: Not Active
[2]
  Activity: Not Active
[4]
  Activity: Active
[6]
  Activity: Not Active
[13]; read-out: IC50
  IC50: 2000 nM
[9]
  Activity: Active
[10]
  Activity: Not Active

## O=S(=O)(Nc1cc(SCc2ccco2)c(O)c2ccccc12)c1ccccc1
[1]
  Activity: Not Active
[2]
  Activity: Not Active
[4]
  Activity: Active
[6]
  Activity: Not Active
[13]; read-out: IC50
  IC50: 2100 nM
[9]
  Activity: Active
[10]
  Activity: Not Active
